Results on 4 compounds are retold here after ChEMBL document CHEMBL1137728, “Synthesis of novel thiazolone-based compounds containing pyrazoline moiety and evaluation of their anticancer activity” (2009).

Usually GI50 stands for the concentration at which growth is held to half of that of the control. A lower GI50 goes with more potent growth inhibition.

Common to all, as to assay type: functional
One test relates to MOLT-4. Nature of the test: Anticancer activity against human MOLT4 cells assessed as cell growth at 10 uM after 48 hrs by SRB assay. The settings on record: MOLT-4, 48 h, read-out: Activity. A digest of the protocol:
(§1)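 US NCI one-dose screen across about 60 human tumour cell lines. A single concentration of 10^-5 M was applied with 48 h continuous exposure. The end point was sulforhodamine B protein staining, read spectrophotometrically. Results are given as percent growth of treated cells relative to untreated controls.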

Test [1] in a line: Anticancer activity against human NCI60 cells assessed as cell growth at 10 uM after 48 hrs by SRB assay. The conditions noted are these: NCI60, 48 h, read-out: Activity. The method in brief: as §1
For test [2], the system named is CCRF-CEM. Nature of the test: Anticancer activity against human CCRF-CEM cells assessed as cell growth at 10 uM after 48 hrs by SRB assay. The settings on record: read-out: Activity. A digest of the protocol: as §1
The next test concerns HL-60(TB). Nature of the test: Anticancer activity against human HL-60(TB) cells assessed as cell growth at 10 uM after 48 hrs by SRB assay. The conditions noted are these: HL-60, 48 h, read-out: Activity. A digest of the protocol:
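Single-dose NCI-60 screen: 10^-5 M added to culture, 48 h incubation; endpoint by sulforhodamine B protein staining read spectrophotometrically; reported as percent growth of treated cells versus untreated control cells.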
(In SRB staining, fixed cells bind dye roughly in proportion to their protein.)

The test system of another test is HCT-15. Nature of the test: Growth inhibition of human HCT15 cells after 48 hrs by SRB assay. The settings on record: HCT-15, 48 h. The method in brief: (§2)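 NCI five-dose screen across about 60 human tumour cell lines, at 10-fold dilutions from 10^-4 to 10^-8 M with 48 h continuous exposure, read by SRB. Percent growth used time-zero, untreated control and treated absorbances. GI50 was the concentration giving 50% lower net protein increase than controls. Values beyond the tested range were reported as more or less than the maximum or minimum concentration.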

A further test concerns KM12. Nature of the test: Growth inhibition of human KM12 cells after 48 hrs by SRB assay. The conditions noted are these: KM12, 48 h. The method in brief:
as §2

The subject of another test is U-251. Nature of the test: Growth inhibition of human U251 cells after 48 hrs by SRB assay. The conditions noted are these: U-251, 48 h. The method in brief:
as §2

A further test relates to UACC-62. Nature of the test: Growth inhibition of human UACC62 cells after 48 hrs by SRB assay. The conditions noted are these: UACC-62, 48 h. A digest of the protocol:
as §2

A further test concerns IGROV-1. Nature of the test: Growth inhibition of human IGROV1 cells after 48 hrs by SRB assay. The settings on record: IGROV-1, 48 h. The method in brief:
as §2

The next test has as its system 786-0. Nature of the test: Growth inhibition of human 786-0 cells after 48 hrs by SRB assay. The settings on record: 786-0, 48 h. A digest of the protocol: as §2
The next test concerns SN12C. Nature of the test: Growth inhibition of human SN12C cells after 48 hrs by SRB assay. A digest of the protocol:
as §2

A further test concerns NCI/ADR-RES. Nature of the test: Growth inhibition of human NCI/ADR-RES cells after 48 hrs by SRB assay. The method in brief: as §2
Test [3] relates to CCRF-CEM. Nature of the test: Growth inhibition of human CCRF-CEM cells after 48 hrs by SRB assay. A digest of the protocol: as §2
A short description of test [4]: Growth inhibition of human […] cells after 48 hrs by SRB assay. The method in brief:
as §2

In the next test the test system is HOP-62. Nature of the test: Growth inhibition of human HOP62 cells after 48 hrs by SRB assay. The settings on record: HOP-62, 48 h. A digest of the protocol: as §2
The subject of a further test is HOP-92. Nature of the test: Growth inhibition of human HOP92 cells after 48 hrs by SRB assay. The settings on record: HOP-92, 48 h. A digest of the protocol: as §2

Consider `O=C1CSC(N2N=C(c3ccccc3)CC2c2ccccc2O)=N1` (centres undefined), for which the growth at 10 µM is -61.5% in the test with MOLT-4 and 101% in test [1].

On to `O=C1N=C(N2N=C(c3ccccc3)CC2c2ccccc2O)S/C1=C\c1ccc(Cl)cc1` (centres undefined), for which the growth at 10 µM was 98.3% in test [1] and -25% with CCRF-CEM [2].

Consider `O=C1N=C(N2N=C(c3ccccc3)CC2c2ccccc2O)S/C1=C\c1cccc(Br)c1` (centres undefined), for which the growth at 10 µM was 88.6% in test [1] and -54% with HL-60(TB).

`O=C1N=C(N2N=C(c3ccccc3)CC2c2ccccc2O)/C(=C/c2ccccc2)S1` (centres undefined): the GI50 with HCT-15 is 1510 nM; in the test with KM12, 1620 nM; in the test on U-251, 1550 nM; with UACC-62, 1620 nM; in the test with IGROV-1, 2000 nM; in the test with 786-0 it was 1820 nM. Further, the GI50 in the test on SN12C is 1700 nM; in the test with NCI/ADR-RES, 1820 nM; in the test on CCRF-CEM [3], 1910 nM; in test [4], 1550 nM; in the test on HOP-62, 1620 nM; in the test on HOP-92, 1550 nM. Also, the TGI in the test with HCT-15 (read-out: pTGI (converted)) was 2950 nM; with KM12 (read-out: pTGI (converted)), 4470 nM; in the test on U-251 (read-out: pTGI (converted)), 2880 nM; with UACC-62 (read-out: pTGI (converted)), 2950 nM; in the test with IGROV-1 (read-out: pTGI (converted)), 4470 nM; in the test on 786-0 (read-out: pTGI (converted)) it was 3890 nM. The TGI is 3090 nM in the test on SN12C (read-out: pTGI (converted)); 4570 nM with CCRF-CEM [3] (read-out: pTGI (converted)); 3240 nM in test [4] (read-out: pTGI (converted)); 3470 nM in the test on HOP-62 (read-out: pTGI (converted)); 4470 nM in the test on HOP-92 (read-out: pTGI (converted)).
